eIF4H FP inh: inhibitors of RNA binding by human eIF4H. inhibition, % at 35 µM. eIF4H fluorescence polarization binding assay. AID 2012. hit rate 0.94% among 290,000;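 further: calls also rest on retests at 20 µM and on dose response follow-up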
PABP polyA inh: PABP-poly(A) binding inhibition; P11940; AID 2014; PABP-poly(A) RNA binding, fluorescence polarization; calls only at 35 µM; hit rate 1% among 290,000;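 further: calls also rest on retests at 20 µM and on dose response follow-up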
TCR-CD3 inh: human TCR-CD3 binding inhibition | TAMRA-labeled TCR probe fluorescence, biochemical | inhibition, % at 9.4 µM | hit rate 0.37% among 360,000; in the data active means inhibition above about 19%;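 further: recombinant mutant TCR 2C K166C tagged with TAMRA read by polarization; 0% = receptor in buffer alone and 100% = receptor with positive control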
PABP1 MLLE inh: inhibitors of microRNA-mediated deadenylation, human PABP1 MLLE binding; P11940; GST-MLLE / FITC-PAM2 fluorescence polarization; inhibition, % at 20 µM; hit rate 0.36% among 360,000; AID 588489; in the data active means inhibition above about 35%, passing the limit was not always enough;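 further: plate controls were DMSO wells with GST-MLLE for no effect and wells lacking GST-MLLE protein for full effect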
RBBP9 inh: human RBBP9 hydrolase inhibition; O75884; inhibition, % at 7.94 µM; hit rate 0.2% among 220,000; recombinant RBBP9, FP-Rh probe fluorescence polarization; AID 1515;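 active means inhibition above the campaign mean of all tested compounds plus 3 SD, cut at about 14% in these data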;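 further: plate controls were DMSO wells with RBBP9 for no effect and wells lacking RBBP9 protein for full effect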
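Measured by – fluorescence polarization · Test system – RBBP9 protein · Input – 2.5 µM RBBP9 dispensing solution, before mixing · Measure – percent inhibition from mP, scaled between DMSO and no-protein wells · Benchmarks – DMSO-treated enzyme wells and wells lacking RBBP9 · Times – preincubation 30 min plus labeling 45 min at 25 °C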
The depositor's hits bear a star; i = inactive; ? = inconclusive; · = no result given; + = active, no number. Sampled rows, rich in hits. Any-hit rate of the full collection: about 1.6%. Unless noted, how the calls were made is not given here.

SMILES	eIF4H FP inh	PABP polyA inh	TCR-CD3 inh	PABP1 MLLE inh	RBBP9 inh
CCOc1cc(/C=N\NC(=O)c2ccc(NC(=O)C(C)(C)C)cc2)ccc1OC(=O)c1ccc(C)cc1	-3.1	i	-0.1	1.2	-7.5
O=C1/C(=C/c2ccco2)CCc2ccccc21	81.3	i	-0.8	0.2	12.7
CC(C)(C)n1nc2c(c1NC(=O)COc1ccc(Cl)cc1)CS(=O)(=O)C2	+	+	2.6	7.1	-9.9
CC(=O)c1cccc(S(=O)(=O)NC2CCSc3ccccc32)c1 (stereo not given)	-5.2	i	1.1	47.1*	·
COc1cc(C(=S)N2CCN(c3ccccc3Cl)CC2)cc(O)c1O	31.8	i	16.1	42.4*	0.7
COC(=O)N[C@H]1CC=C[C@@H]1Cc1cccc(Oc2ccccc2)c1	·	·	-0.2	·	·
Cc1cccc(N2CCN(C(=O)NC3CCCCC3)CC2C)c1 (stereo not given)	-5.9	i	-5.2	-18.1	·
COc1ccccc1C1Nc2cccc3cccc(c23)N1	?	?	7.5	12.5	-1.8
COC(=O)c1cc2ccccn2c2c(C(=O)OC)c(C(=O)OC)cc1-2	1.3	i	-1.5	8.8	0.2
CCCn1cc(CCC(=O)Nc2ccc(Oc3cccnc3)cc2)c2ccccc21	·	·	5.1	·	·
N#Cc1c(SCC(=O)Nc2nc3ccc(Br)cc3s2)sc2c(O)cc(=O)[nH]c12	73.1*	+	15.3	-35.2	·
COC(=O)c1cc2c(c3c4cc(C)ccc4n(S(=O)(=O)c4cccc(C)c4)c13)C(=O)N(C)C2	·	·	0.7	·	·
CS(=O)(=O)N1CCN(C(=S)NCc2ccc(Cl)cc2)CC1	82.4*	+	4.5	-120.2	1.4
COC(=O)[C@H](Cc1ccccc1)N[C@H](c1ccc(OC)cc1)[C@@H](O)Cc1ccccc1	·	·	9.4	·	·
CC1CCC(C(C)C)C(OCC(O)CN2CCCC(C)C2)C1 (stereo not given)	-2.0	i	-3.6	4.4	-8.4
C=CCn1c(SCC(=O)N2CCCC2)nc2scc(-c3cccs3)c2c1=O	11.3	i	1.5	14.7	1.4
C[C@H]1COc2c(N3CCN(C)CC3)c(F)cc3c(=O)c(C(=O)O)cn1c23	1.1	i	0.3	1.6	-1.1
CC(=O)Nc1cccc(NC(=O)CSc2ncc(C(=O)Nc3ccccc3)c(=O)n2C)c1	·	·	-2.3	42.0*	·
S=C(c1ccc(N2CCCC2)cc1)N1CCCCC1	-4.4	i	8.4	3.4	-5.2
O=S(=O)(O)c1cccc2c(N=Nc3ccc(O)c4ncccc34)cccc12	82.2*	+	·	8.7	·
Cc1cc(NC(=O)Cc2cn(Cc3ccccc3)c3ccccc23)ccc1Oc1cccnc1	·	·	-0.4	·	·
CN1OC[C@@H]2CN[C@H](c3ccc(-n4ccnc4)cc3)C[C@@H]21	·	·	6.9	·	·
CCc1cc(=O)oc2cc(OC(=O)CN3C(=O)NC4(CCCC4)C3=O)ccc12	-6.6	i	6.7	7.1	·
CCOC(=O)c1c(=O)n(O)c2ccc(C)cc2[n+]1[O-]	103.5*	+	2.4	-54.5	-7.2
COc1ccc(-c2ccc(SCC(=O)Nc3nnc(C)s3)nn2)cc1	54.8*	+	4.6	-6.8	-8.5
SMILES	eIF4H FP inh	PABP polyA inh	TCR-CD3 inh	PABP1 MLLE inh	RBBP9 inh
O=C(Oc1ccc2c(c1)OCO2)c1cc2c(s1)CCC2	98.5*	+	12.8	-0.1	-5.2
O=S1(=O)C=C(Sc2ccc(Cl)cc2)c2ccccc2C1Cc1ccc(F)cc1 (stereo not given)	·	·	-3.7	·	·
N#C/C(=C\c1sc(N2CCOCC2)nc1-c1ccccc1)C(=O)Nc1cccc2ccccc12	55.0*	+	·	·	-7.2
Cc1ccc(-c2cc(NC(=O)Cc3c(C)[nH]c4ccccc34)ccc2Nc2cccnc2)cc1	·	·	-1.9	·	·
COCCNC(=S)N(C)[C@H]1C[C@H]2c3[nH]c4c(-c5ccc6c(c5)OCO6)cccc4c3CCN2C(=O)[C@H]1[C@H](C)O	·	·	5.6	·	·
CCn1c(=N)c(C(N)=O)cc2c(=O)n3cccc(C)c3nc21	·	·	·	·	-1.3
COc1ccc(CCNC(=O)c2cc3c(=O)n4cccc(C)c4nc3n(Cc3ccco3)c2=N)cc1OC	63.3*	i	10.9	0.6	·
CCOC(=O)c1ccc2c(c1)[n+](CC)c(C)n2-c1ccccc1	-9.0	+	-3.2	-120.1	4.4
C#CCN(Cc1ccco1)C(=O)c1nnc2c3ccccc3n(S(=O)(=O)c3ccccc3)c2n1	·	·	-1.9	·	·
CC(=O)c1c(N2CCN(Cc3ccccc3)CC2)nc(=S)n(-c2ccccc2)c1C	53.7*	+	8.6	-7.7	-1.8
Cc1cc(C(=O)CSc2nc3ccccc3o2)c(C)n1CC1CCCO1 (stereo not given)	52.0*	+	5.8	-6.9	0.7
CCC(=O)Nc1ccc(C(=O)Nc2cccnc2)cc1	51.9*	+	-5.3	-11.8	-1.2
